Measured values of several laboratories.
Target: Myosin light chain kinase (MYLK3, Homo sapiens, UniProt Q32MK0)
Residues used in one study (Q32MK0 1-819): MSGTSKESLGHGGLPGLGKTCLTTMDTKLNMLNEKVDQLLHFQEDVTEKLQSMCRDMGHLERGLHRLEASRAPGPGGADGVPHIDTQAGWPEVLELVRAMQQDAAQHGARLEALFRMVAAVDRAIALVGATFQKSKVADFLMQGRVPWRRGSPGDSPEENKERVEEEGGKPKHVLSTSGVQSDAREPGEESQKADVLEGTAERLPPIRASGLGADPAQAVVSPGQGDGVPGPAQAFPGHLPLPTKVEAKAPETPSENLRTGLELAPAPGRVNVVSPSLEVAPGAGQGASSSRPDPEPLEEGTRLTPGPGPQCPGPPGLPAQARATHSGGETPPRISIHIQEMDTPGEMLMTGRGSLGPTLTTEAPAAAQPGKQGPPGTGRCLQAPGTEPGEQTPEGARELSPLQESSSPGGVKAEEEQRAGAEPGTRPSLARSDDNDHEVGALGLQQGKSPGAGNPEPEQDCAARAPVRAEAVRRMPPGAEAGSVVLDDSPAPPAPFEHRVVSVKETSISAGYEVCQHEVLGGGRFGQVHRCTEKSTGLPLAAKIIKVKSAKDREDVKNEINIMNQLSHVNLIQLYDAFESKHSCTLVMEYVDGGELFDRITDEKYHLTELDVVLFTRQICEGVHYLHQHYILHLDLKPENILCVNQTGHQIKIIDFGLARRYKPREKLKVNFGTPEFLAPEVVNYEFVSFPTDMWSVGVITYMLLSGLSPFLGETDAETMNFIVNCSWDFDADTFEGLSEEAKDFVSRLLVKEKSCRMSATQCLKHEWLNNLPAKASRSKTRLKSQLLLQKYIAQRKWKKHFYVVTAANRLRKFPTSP

Structure (SMILES)	read-out	mode	technique	concentration	quantity	value
O=C1CCc2cc(Nc3cc(OC4CCOCC4)c([N+](=O)[O-])cc3Cl)ccc2N1	cell-free assay	–	competition with immobilised ligand	1 µM	remaining binding	100%
Nc1ncnc2occ(-c3ccc(NC(=O)Nc4cc(C(F)(F)F)ccc4F)cc3)c12	cell-free assay	inhibitor	–	20 µM	remaining signal	0.15%
CC(C)(O)[C@H]1CC[C@H](Nc2ccc3ncc(-c4cccc(C(F)(F)F)c4)n3n2)CC1	enzyme activity	inhibitor	–	1 µM	remaining activity	100%
CC(C)(C)c1nc2c(s1)c1nc(N)ncc1c1ccc(NS(=O)(=O)c3c(F)cccc3F)c(F)c12	enzyme activity	inhibitor	radiometric	1 µM	remaining activity	93%
Cc1ccc(C(=O)Nc2ccc(CN3CCN(C)CC3)c(C(F)(F)F)c2)cc1C#Cc1cnc2cccnn12	enzyme activity	inhibitor	–	23.5 nM	remaining activity	99%
F[C@@H]1CCN(c2nccc(-c3cnn4ncccc34)n2)C1	binding	–	–	1 µM	remaining binding	100%
CC(C)(C)c1nc(-c2cccc(NS(=O)(=O)c3c(F)cccc3F)c2F)c(-c2ccnc(N)n2)s1	enzyme activity	inhibitor	radiometric	1 µM	remaining activity	100%
CO[C@@H](C)c1c(Nc2ccc([C@@H](N(C)C(=O)C3CCS(=O)(=O)CC3)C(F)(F)F)cc2)cnc2cc(Cl)nn12	cell-free assay	–	competition with immobilised ligand	1 µM	remaining binding	87%
Cc1cnn2ncc(-c3ccnc(N(C)C)n3)c2c1	binding	–	–	1 µM	remaining binding	96%
O=C(Nc1cnn(-c2csc(C(=O)NC3COC3)c2)c1)Nc1ccccc1Cl	enzyme activity	inhibitor	–	5 µM	remaining activity	95.1%
